Test results published in paper PMC8378355 (BMJ Open Diabetes Research & Care, 2021).

What was measured:
insulin receptor (IR) = insulin receptor (IR) (Homo sapiens, UniProt P06213); test: IR affinity relative to HI; assay type: binding
protein kinase B (AKT) = test: Phospho-AKT in CHO-hIR cells; assay type: cell-based, Chinese Hamster; settings: read-out: EC50 (nM) Mean (95% CI), Phospho-AKT in CHO-hIR cells; HSA 0.1%, n=3
[1] = tested on: extracellular-regulated kinase (ERK); test: Phospho-ERK in CHO-hIR cells; assay type: cell-based, Chinese Hamster; settings: HSA 0.1%, n=3; for EC50: read-out: EC50 (nM) Mean (95% CI), Phospho-ERK in CHO-hIR cells
rat hepatocytes = test: Glycogen accumulation in rat hepatocytes; assay type: cell-based; settings: for EC50: read-out: EC50 (nM) Mean (95% CI), Glycogen accumulation in rat hepatocytes, n=7, geometric mean
Procedure, shortened: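 Hepatocytes are isolated from rat by two-step collagenase perfusion. […] Determine cellular glycogen as glucose released after amyloglucosidase digestion.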

primary rat adipocytes = test: Lipogenesis in rat adipocytes; assay type: cell-based; settings: HSA 0.1%, n=4
MCF-7 cells [2] = test: Glycogen synthesis in human MCF-7 cells; assay type: cell-based; settings: HSA 0%, n=5
Procedure, shortened: (§1)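 L6-hIR cells are a rat skeletal myoblast L6 line stably transfected with the A isoform of human IR. MCF-7 is a human mammary adenocarcinoma line.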

[3] = Clinical pharmacology trial: pharmacokinetics, total serum insulin icodec; assay type: in vivo, human
Procedure, shortened: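 Randomized, double-blind, double-dummy, active-controlled, multiple-dose escalation trial in adults aged 18–64 with type 2 diabetes on insulin (HbA1c ≤9.0%). Participants received once-weekly s.c. thigh injections at 12, 20 or 24 nmol/kg (one dose per cohort) for 5 weeks, at ~20:00. Total serum test compound (free plus albumin-bound) was measured by a specific assay at prespecified times, from predose to 36 days after the last dose.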

HMEC cells = test: DNA synthesis; assay type: cell-based, human; settings: HSA 0%, n=7
Human IR-B = Human IR-B (Homo sapiens, UniProt P06213); test: Human IR-B binding, competition scintillation proximity assay; settings: n=3
L6-hIR cells [4] = test: Glycogen synthesis in rat L6-hIR cells; assay type: cell-based; settings: HSA 0.1%, n=4
Procedure, shortened: as §1

COLO-205 cells = test: DNA synthesis; assay type: cell-based, human; settings: HSA 0%, n=3
L6-hIR cells [5] = test: DNA synthesis; assay type: cell-based, rat; settings: HSA 0%, n=5
Human IR-A = Human IR-A (Homo sapiens, UniProt P06213); test: Human IR-A binding, competition scintillation proximity assay; settings: n=3
[6] = tested on: individuals with type 2 diabetes; test: Clinical pharmacology trial: safety assessments; assay type: in vivo, human
Procedure, shortened: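 Dose-escalation trial in type 2 diabetes. Three sequential cohorts received once-weekly s.c. thigh injections at 12, 20 or 24 nmol/kg with once-daily placebo for 5 weeks. Safety covered adverse events, hypoglycemic episodes, injection site reactions, vital signs, physical examination, clinical laboratory tests and ECG. An internal safety group reviewed blinded interim data before each escalation.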

Human IGF-1R = Human IGF-1R (Homo sapiens, UniProt P08069); test: Human IGF-1R binding, competition scintillation proximity assay; settings: HSA 0%, n=4
MCF-7 cells [7] = test: DNA synthesis; assay type: cell-based, human; settings: HSA 0%, n=4
[8] = target: human insulin receptors (hIRs) (Homo sapiens, UniProt P06213); test: IR phosphorylation in CHO-hIR cells; assay type: cell-based

Sequence of Human IGF-1R (P08069 31-736 limits assumed): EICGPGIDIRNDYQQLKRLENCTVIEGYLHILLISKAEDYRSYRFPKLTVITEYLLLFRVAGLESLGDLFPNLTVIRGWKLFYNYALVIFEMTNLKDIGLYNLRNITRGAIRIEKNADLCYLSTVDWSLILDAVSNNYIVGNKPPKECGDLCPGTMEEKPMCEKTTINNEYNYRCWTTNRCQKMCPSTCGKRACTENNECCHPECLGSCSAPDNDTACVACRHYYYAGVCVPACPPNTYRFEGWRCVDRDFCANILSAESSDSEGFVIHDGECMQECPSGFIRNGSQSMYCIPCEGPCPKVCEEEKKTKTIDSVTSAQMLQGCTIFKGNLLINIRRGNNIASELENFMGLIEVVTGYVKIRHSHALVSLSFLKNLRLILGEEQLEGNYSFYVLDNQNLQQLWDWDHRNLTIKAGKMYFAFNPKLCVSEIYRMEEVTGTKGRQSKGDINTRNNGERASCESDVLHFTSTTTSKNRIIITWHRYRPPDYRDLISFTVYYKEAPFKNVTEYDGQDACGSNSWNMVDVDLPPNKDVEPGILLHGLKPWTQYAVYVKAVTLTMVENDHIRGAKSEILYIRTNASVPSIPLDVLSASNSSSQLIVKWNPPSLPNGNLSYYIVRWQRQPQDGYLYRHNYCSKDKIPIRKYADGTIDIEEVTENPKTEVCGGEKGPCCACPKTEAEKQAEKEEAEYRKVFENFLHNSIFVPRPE
Sequence of Human IGF-1R (P08069 741-1367 partner limits assumed): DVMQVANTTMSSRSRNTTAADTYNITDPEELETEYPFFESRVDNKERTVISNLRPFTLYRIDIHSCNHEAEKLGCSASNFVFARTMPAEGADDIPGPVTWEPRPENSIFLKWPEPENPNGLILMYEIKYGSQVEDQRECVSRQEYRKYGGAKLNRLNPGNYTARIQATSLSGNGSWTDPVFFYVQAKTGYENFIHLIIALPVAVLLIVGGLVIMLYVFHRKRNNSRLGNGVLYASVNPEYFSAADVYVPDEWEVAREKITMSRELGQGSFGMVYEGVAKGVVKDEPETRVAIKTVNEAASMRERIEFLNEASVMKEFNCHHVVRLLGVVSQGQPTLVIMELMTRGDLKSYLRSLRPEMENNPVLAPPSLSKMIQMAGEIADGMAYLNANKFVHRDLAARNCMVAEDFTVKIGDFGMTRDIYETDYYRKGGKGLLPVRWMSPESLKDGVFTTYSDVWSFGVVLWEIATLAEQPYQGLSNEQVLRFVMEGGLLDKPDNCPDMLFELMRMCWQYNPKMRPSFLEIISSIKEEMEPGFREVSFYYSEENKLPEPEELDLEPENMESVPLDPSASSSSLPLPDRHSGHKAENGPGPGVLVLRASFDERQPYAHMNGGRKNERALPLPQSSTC

## B16H: individual amino acid substitution TyrB16His in human insulin
Insulin receptor (IR); relative to HI
  IR affinity relative to HI: 22%

## desB30: human insulin with the threonine in position B30 deleted
Insulin receptor (IR); deletion of threonine in position B30 of HI
  influence on the IR affinity: no influence

## human insulin [reference compound]
Protein kinase B (AKT)
  EC50: 0.15 nM
[1]
  EC50: 1.02 nM
Rat hepatocytes; HSA 0%
  EC50: 0.28 nM

## insulin icodec
Primary rat adipocytes
  EC50 (%) Insulin icodec relative to human insulin Mean (95% CI), Lipogenesis in rat adipocytes: 0.029%
MCF-7 cells [2]
  EC50 (%) Insulin icodec relative to human insulin Mean (95% CI), Glycogen synthesis in human MCF-7 cells: 0.26%
[3]; type 2 diabetes, once-weekly s.c. dosing
  time to maximum concentration (median tmax): 16 h
[3]; week 5 of once-weekly dosing
  maximum serum concentration at steady state: < 500 nmol/L
HMEC cells
  EC50 (%) Insulin icodec relative to human insulin Mean (95% CI), DNA synthesis in human HMEC cells: 0.2%
Human IR-B; HSA 0%
  IC50 (%) Insulin icodec relative to human insulin Mean (95% CI), Human IR-B binding: 0.78%
Human IR-B; HSA 1.5%
  IC50 (%) Insulin icodec relative to human insulin Mean (95% CI), Human IR-B binding: 0.03%
L6-hIR cells [4]
  EC50 (%) Insulin icodec relative to human insulin Mean (95% CI), Glycogen synthesis in rat L6-hIR cells: 0.52%
COLO-205 cells
  EC50 (%) Insulin icodec relative to human insulin Mean (95% CI), DNA synthesis in human COLO-205 cells: 2.0%
L6-hIR cells [5]
  EC50 (%) Insulin icodec relative to human insulin Mean (95% CI), DNA synthesis in rat L6-hIR cells: 0.6%
Protein kinase B (AKT)
  EC50: 245 nM
Human IR-A; HSA 0%
  IC50 (%) Insulin icodec relative to human insulin Mean (95% CI), Human IR-A binding: 0.50%
Human IR-A; HSA 1.5%
  IC50 (%) Insulin icodec relative to human insulin Mean (95% CI), Human IR-A binding: 0.03%
[6]; 12 nmol/kg once weekly, n=13
  adverse events, number of events: 33 events
  adverse events, number of individuals with events: 13 individuals
[6]; 20 nmol/kg once weekly, n=13
  adverse events, number of events: 19 events
  adverse events, number of individuals with events: 9 individuals
[6]; 24 nmol/kg once weekly, n=12
  adverse events, number of events: 23 events
  adverse events, number of individuals with events: 9 individuals
[6]; 12, 20, 24 nmol/kg once weekly for 5 weeks
  serious or severe adverse events, severe hypoglycemic episodes, injection site reactions or clinically significant findings in vital signs, physical examination, clinical laboratory assessments or ECG: No serious or severe adverse events
[6]; 12, 20, 24 nmol/kg once weekly for 5 weeks, type 2 diabetes
  tolerability: well tolerated
Human IGF-1R
  IC50 (%) Insulin icodec relative to human insulin Mean (95% CI), Human IGF-1R binding: 0.14%
[1]
  EC50 (%) Insulin icodec relative to human insulin Mean (95% CI), Phospho-ERK in CHO-hIR cells: 0.39%
  EC50: 271 nM
Rat hepatocytes; HSA 0%, n=7
  EC50 (%) Insulin icodec relative to human insulin Mean (95% CI), Glycogen accumulation in rat hepatocytes: 4.3%
Rat hepatocytes; HSA 0.1%, n=8
  EC50 (%) Insulin icodec relative to human insulin Mean (95% CI), Glycogen accumulation in rat hepatocytes: 0.24%
Rat hepatocytes; HSA 0%
  EC50: 6.4 nM
MCF-7 cells [7]
  EC50 (%) Insulin icodec relative to human insulin Mean (95% CI), DNA synthesis in human MCF-7 cells: 0.5%
[8]; CHO-hIR cells, 0.1% HSA, in a similar manner as HI
  agonism at IRs (activation of IRs and downstream AKT and ERK): full agonist
[8]; HSA 0.1%, n=3
  EC50 (%) Insulin icodec relative to human insulin Mean (95% CI), IR phosphorylation in CHO-hIR cells: 0.21%
